Data from ChEMBL document CHEMBL1799941 (J Med Chem, 2011).
Activity calls are given as the source filed them.

Tests used:
Mus musculus [1] = experiment: Increase in HDL-cholesterol level in C57BL/6 mouse expressing cynomolgus monkey CETP gene assessed as change in HDL-C level administered orally twice daily and measured 24 hrs after first dose; format: functional, organism-based
Outline: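 Pre-dose retro-orbital bleed. Dosed 10 mg/kg PO BID at 0 and 7 h in DMSO/cremophor/saline (4:4:92). Terminal cardiac-puncture bleed at 24 h. HDL-C by enzymatic kit; change from baseline, mean of 5 mice. A change of 5 mg/dL or less was generally considered not significant.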

Mus musculus [2] = experiment: Increase in HDL-cholesterol level in C57BL/6 mouse expressing cynomolgus monkey CETP gene assessed as change in HDL-C level at 0.3 mg/kg, po BID measured 24 hrs after first dose; format: functional
Outline: (§1)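 Baseline retro-orbital bleed. Oral BID dosing in DMSO/cremophor/saline (4:4:92). Euthanized 24 h after the first dose with cardiac-puncture bleed. HDL-C by enzymatic kit on pre- and post-dose samples. Change from baseline reported as mean ± SEM, 9 mice per dose.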

Mus musculus [3] = experiment: Increase in HDL-cholesterol level in C57BL/6 mouse expressing cynomolgus monkey CETP gene assessed as change in HDL-C level at 1 mg/kg, po BID measured 24 hrs after first dose; format: functional; outline: as §1
Mus musculus [4] = experiment: Increase in HDL-cholesterol level in C57BL/6 mouse expressing cynomolgus monkey CETP gene assessed as change in HDL-C level at 3 mg/kg, po BID measured 24 hrs after first dose; format: functional; outline: as §1
[5] = Blood clearance in C57BL/6 mouse at 0.6 mg/kg, iv and 2 mg/kg, po; format: ADME, organism-based; conditions: whole blood
Outline: (§2)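 Male C57BL/6 mice. IV dosing at 0.6 mg/kg, formulated in DMSO:PEG400:water (10:55:35, v/v/v). Oral dosing at 2 mg/kg, formulated in DMSO:cremophor:saline (2:4:94, v/v/v). Reported parameters were blood clearance, volume of distribution, terminal half-life, IV- and PO-normalized AUC, Cmax and Tmax in plasma after oral dosing, and oral bioavailability.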

[6] = Volume of distribution in C57BL/6 mouse at 0.6 mg/kg, iv and 2 mg/kg, po; format: ADME, organism-based; conditions: in vivo; outline: as §2
Mus musculus [7] = experiment: Terminal half life in C57BL/6 mouse at 0.6 mg/kg, iv and 2 mg/kg, po; format: ADME, organism-based; conditions: in vivo; outline: as §2
Mus musculus [8] = experiment: Dose-normalized AUC in C57BL/6 mouse at 0.6 mg/kg, iv; format: ADME, organism-based; parameters: dose 0.6 mg/kg, route intravenous; conditions: in vivo; outline: as §2
Mus musculus [9] = experiment: Dose-normalized AUC in C57BL/6 mouse at 2 mg/kg, po; format: ADME, organism-based; parameters: dose 2 mg/kg, route oral; conditions: in vivo; outline: as §2
[10] = Cmax in C57BL/6 mouse at 2 mg/kg, po; format: ADME, organism-based; parameters: dose 2 mg/kg, route oral; conditions: in vivo; outline: as §2
[11] = Tmax in C57BL/6 mouse at 2 mg/kg, po; format: ADME, organism-based; parameters: dose 2 mg/kg, route oral; conditions: in vivo; outline: as §2
[12] = Oral bioavailability in C57BL/6 mouse at 2 mg/kg; format: ADME, organism-based; conditions: in vivo; outline: as §2
[13] = target: T1, Cholesteryl ester transfer protein (Homo sapiens) (UniProt P11597); experiment: Inhibition of human recombinant CETP-mediated cholesteryl ester transfer activity at 100 uM after 1 hr by fluorescent cholesteryl esters transfer assay relative to control
T1 sequence (whole entry): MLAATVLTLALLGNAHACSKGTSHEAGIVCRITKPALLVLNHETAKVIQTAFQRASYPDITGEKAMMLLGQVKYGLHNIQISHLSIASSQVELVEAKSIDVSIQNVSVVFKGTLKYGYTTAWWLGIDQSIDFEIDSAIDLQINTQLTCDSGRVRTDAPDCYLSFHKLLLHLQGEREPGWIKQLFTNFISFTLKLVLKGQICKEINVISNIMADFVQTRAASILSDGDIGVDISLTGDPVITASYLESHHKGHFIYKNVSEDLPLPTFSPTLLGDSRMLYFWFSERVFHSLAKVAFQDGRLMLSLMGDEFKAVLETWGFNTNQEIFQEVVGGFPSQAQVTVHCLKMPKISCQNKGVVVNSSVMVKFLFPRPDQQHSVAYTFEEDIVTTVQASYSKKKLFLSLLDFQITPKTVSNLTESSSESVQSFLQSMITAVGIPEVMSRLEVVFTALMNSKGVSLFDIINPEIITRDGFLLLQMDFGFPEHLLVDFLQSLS

Mus musculus [14] = experiment: Increase in HDL-cholesterol level in C57BL/6 mouse expressing cynomolgus monkey CETP gene assessed as change in HDL-C level at 10 mg/kg, po BID measured 24 hrs after first dose; format: functional
[15] = target: T2, Cholesteryl ester transfer protein (Homo sapiens, UniProt P11597); experiment: Inhibition of human recombinant CETP-mediated cholesteryl ester transfer activity after 1 hr by fluorescent cholesteryl esters transfer assay
T2 sequence (P11597 whole entry): T1 sequence (whole entry)

Row | Structure (SMILES) | inhibition [13] | IC50 [15] | Activity (Mus musculus [14]) | further results
1 | COc1cc(F)c(C(C)C)cc1-c1ccc(C(F)(F)F)cc1CN1C(=O)O[C@H](c2cc(C(F)(F)F)cc(C(F)(F)F)c2)[C@@H]1C [ANACETRAPIB] |  |  |  | Activity (Mus musculus [1]): Dose-dependent effect; Activity (Mus musculus [2]): 14 mg/dL; Activity (Mus musculus [3]): 16.4 mg/dL; Activity (Mus musculus [4]): 21.7 mg/dL; clearance [5]: 11 mL/min/kg; Vd [6]: 2 L/kg; beta t1/2 (Mus musculus [7]): 3.6 h; AUC/dose (Mus musculus [8]): 2.4 µM·kg·h/mg; AUC/dose (Mus musculus [9]): 0.356 µM·kg·h/mg; Cmax [10]: 280 nM; Tmax [11]: 1 h; bioavailability [12]: 15%
2 | COc1ccc(C(C)C)cc1-c1ccc(C(F)(F)F)cc1CN1C[C@@H](c2cc(C(F)(F)F)cc(C(F)(F)F)c2)OC1=O | 93% | 93 nM | inactive | 
3 | COc1cc(F)c(C(C)C)cc1-c1ccc(C(F)(F)F)cc1CN1C[C@@H](c2cc(C(F)(F)F)cc(C(F)(F)F)c2)OC1=O | 97% | 25.6 nM | 6.3 mg/dL | 
4 | COc1cc(F)c(C(C)C)cc1-c1ccc(C(F)(F)F)cc1CN1C(=O)O[C@H](c2cc(C(F)(F)F)cc(C(F)(F)F)c2)C1(C)C | 94% |  | 17 mg/dL | 
5 | COc1ccc(C(C)C)cc1-c1ccc(C(F)(F)F)cc1CN1C(=O)O[C@H](c2ccccc2)[C@@H]1C | 94% | 39.3 nM | 6.3 mg/dL | 
6 | COC(=O)N(Cc1cc(C(F)(F)F)cc(C(F)(F)F)c1)Cc1cc(C(F)(F)F)ccc1-c1cc(C(C)C)ccc1OC | 87% | 126 nM | 15 mg/dL | 
7 | CC[C@H]1[C@@H](c2cc(C(F)(F)F)cc(C(F)(F)F)c2)OC(=O)N1Cc1cc(C(F)(F)F)ccc1-c1cc(C(C)C)ccc1OC (racemic) | 87% | 268 nM |  | 

Second part, led by results:

Row | inhibition [13] | IC50 [15] | Structure (SMILES) | Activity (Mus musculus [14]) | further results
8 | 49% |  | CC[C@@H]1[C@@H](c2cc(C(F)(F)F)cc(C(F)(F)F)c2)OC(=O)N1Cc1cc(C(F)(F)F)ccc1-c1cc(C(C)C)ccc1OC (racemic) |  | 
9 | 88% |  | COC(=O)N(Cc1cc(C(F)(F)F)cc(C(F)(F)F)c1)Cc1cc(C(F)(F)F)ccc1-c1cc(C(C)C)c(F)cc1OC | 15 mg/dL | 
10 | 90% | 5670 nM | COc1ccc(C(C)C)cc1-c1ccc(C(F)(F)F)cc1CN1C(=O)O[C@@H](c2ccccc2)[C@H]1C |  | 
11 | 8% |  | COc1ccc(C(C)C)cc1-c1ccc(C(F)(F)F)cc1CN1C(=O)O[C@@H](c2cc(C(F)(F)F)cc(C(F)(F)F)c2)[C@H]1C |  | 
12 | 46% |  | COc1cc(F)c(C(C)C)cc1-c1ccc(C(F)(F)F)cc1CN1C(=O)O[C@](C)(c2cc(C(F)(F)F)cc(C(F)(F)F)c2)[C@@H]1C |  | 
13 | 21% |  | COc1cc(F)c(C(C)C)cc1-c1ccc(C(F)(F)F)cc1CN1C(=O)O[C@@H](c2cc(C(F)(F)F)cc(C(F)(F)F)c2)C1(C)C |  | 
14 | 20% |  | COc1ccc(C(C)C)cc1-c1ccc(C(F)(F)F)cc1CN1C(=O)O[C@@H](c2cc(C(F)(F)F)cc(C(F)(F)F)c2)[C@@H]1C |  | 
15 | 90% |  | COc1ccc(C(C)C)cc1-c1ccc(C(F)(F)F)cc1CN1C(=O)O[C@H](c2cc(C(F)(F)F)cc(C(F)(F)F)c2)[C@H]1C |  | 
